Results of several laboratories.
Compare with care: the assays were run in different laboratories.
Target: Dual specificity mitogen-activated protein kinase kinase 4 (MAP2K4, Homo sapiens, UniProt P45985)
Sequence (P45985 1-399, as in one of the studies): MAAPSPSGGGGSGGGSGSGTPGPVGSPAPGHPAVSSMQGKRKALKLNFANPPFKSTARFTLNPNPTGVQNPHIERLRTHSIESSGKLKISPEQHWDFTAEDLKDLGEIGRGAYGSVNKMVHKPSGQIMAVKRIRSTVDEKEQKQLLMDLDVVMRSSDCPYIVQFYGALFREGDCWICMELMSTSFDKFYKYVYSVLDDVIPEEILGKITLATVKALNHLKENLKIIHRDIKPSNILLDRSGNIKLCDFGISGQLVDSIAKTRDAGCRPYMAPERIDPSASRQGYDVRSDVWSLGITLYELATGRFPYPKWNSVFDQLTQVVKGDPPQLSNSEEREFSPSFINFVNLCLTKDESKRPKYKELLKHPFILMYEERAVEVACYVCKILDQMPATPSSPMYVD

SMILES	observed	mode	technique	cells	concentration	endpoint	value
CC(C)(C)c1nc(-c2cccc(NS(=O)(=O)c3c(F)cccc3F)c2F)c(-c2ccnc(N)n2)s1	enzyme activity	inhibitor	radiometric		1 µM	remaining activity	87%
C[C@H](c1ccc(F)cc1)N(Cc1cccc(C(=O)O)c1)C(=O)c1cnc2ccccc2c1	cell-free assay		competition with immobilised ligand		1 µM	remaining binding	100%
O=C(Nc1cnn(-c2csc(C(=O)NC3COC3)c2)c1)Nc1ccccc1Cl	enzyme activity	inhibitor			5 µM	remaining activity	113%
Cc1ccc(C(=O)Nc2ccc(CN3CCN(C)CC3)c(C(F)(F)F)c2)cc1C#Cc1cnc2cccnn12	enzyme activity	inhibitor			23.5 nM	remaining activity	97%
CC(C)(C)c1nc2c(s1)c1nc(N)ncc1c1ccc(NS(=O)(=O)c3c(F)cccc3F)c(F)c12	enzyme activity	inhibitor	radiometric		1 µM	remaining activity	81%
CN(CCCC(F)(F)F)c1nccc(-c2cnn3ncccc23)n1	binding				1 µM	remaining binding	100%
CC(C)(O)[C@H]1CC[C@H](Nc2ccc3ncc(-c4cccc(C(F)(F)F)c4)n3n2)CC1	enzyme activity	inhibitor			1 µM	remaining activity	102%
Nc1ncnc2occ(-c3ccc(NC(=O)Nc4cc(C(F)(F)F)ccc4F)cc3)c12	cell-free assay	inhibitor			20 µM	remaining signal	3.9%
Cc1sc(C(=O)NC2COC2)cc1-n1cc(NC(=O)Nc2c(F)cccc2Cl)cn1	enzyme activity	inhibitor			10 µM	remaining activity	93%
CN1CCN(c2cnc3c(C4CCN(C(=O)c5ccc(OC(F)(F)F)cc5N)CC4)ncnc3c2)CC1	cell-free assay		competition with immobilised ligand		1 µM	remaining binding	100%
CCN1CCN(Cc2ccc(NC(=O)c3ccc(C)c(Oc4ccnc5[nH]ccc45)c3)cc2C(F)(F)F)CC1	target engagement in cells	inhibitor	chemoproteomics	A-375	0.5 µM	inhibition	-23%
